# Key:
# Format in all cases: functional
# [1] = system: K562; assay: Growth inhibition of human K562 cells at 10 uM after 48 hrs by coulter counter analysis; conditions: K562, 48 h, read-out: GI
# In short: (§1)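 Single-dose NCI 60-line panel screen of test compounds. Cells grown in RPMI 1640 with 10% FBS. Compounds dissolved in DMSO, then diluted in phosphate buffer saline (final DMSO below 1%). Wells run in duplicate at 6 × 10⁴ cells/ml. Controls held PBS and DMSO at matching dilutions. Incubation 48 h at 37 °C under humidified 5% CO2. Cells diluted tenfold in saline and counted by Coulter counter. Percent growth inhibition taken from mean-graph of treated-cell growth.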
# [2] = system: A549; assay: Growth inhibition of human A549/ATCC cells at 10 uM after 48 hrs by coulter counter analysis; conditions: A549, 48 h, read-out: GI; in short: as §1
# [3] = system: EKVX; assay: Growth inhibition of human EKVX cells at 10 uM after 48 hrs by coulter counter analysis; conditions: read-out: GI; in short: as §1
# [4] = system: HOP-62; assay: Growth inhibition of human HOP62 cells at 10 uM after 48 hrs by coulter counter analysis; conditions: HOP-62, 48 h, read-out: GI; in short: as §1
# [5] = system: HOP-92; assay: Growth inhibition of human HOP92 cells at 10 uM after 48 hrs by coulter counter analysis; conditions: HOP-92, 48 h, read-out: GI; in short: as §1
# [6] = system: NCI-H226; assay: Growth inhibition of human NCI-H226 cells at 10 uM after 48 hrs by coulter counter analysis; conditions: NCI-H226, 48 h, read-out: GI; in short: as §1
# [7] = system: NCI-H460; assay: Growth inhibition of human NCI-H460 cells at 10 uM after 48 hrs by coulter counter analysis; conditions: NCI-H460, 48 h, read-out: GI; in short: as §1
# [8] = system: NCI-H522; assay: Growth inhibition of human NCI-H522 cells at 10 uM after 48 hrs by coulter counter analysis; conditions: NCI-H522, 48 h, read-out: GI; in short: as §1
# [9] = system: HCC 2998; assay: Growth inhibition of human HCC2998 cells at 10 uM after 48 hrs by coulter counter analysis; conditions: HCC 2998, 48 h, read-out: GI; in short: as §1
# [10] = system: HT-29; assay: Growth inhibition of human HT-29 cells at 10 uM after 48 hrs by coulter counter analysis; conditions: HT-29, 48 h, read-out: GI; in short: as §1
# [11] = system: KM12; assay: Growth inhibition of human KM12 cells at 10 uM after 48 hrs by coulter counter analysis; conditions: KM12, 48 h, read-out: GI; in short: as §1
# [12] = system: SF-539; assay: Growth inhibition of human SF539 cells at 10 uM after 48 hrs by coulter counter analysis; conditions: SF-539, 48 h, read-out: GI; in short: as §1
# [13] = system: SNB-19; assay: Growth inhibition of human SNB19 cells at 10 uM after 48 hrs by coulter counter analysis; conditions: SNB-19, 48 h, read-out: GI; in short: as §1
# [14] = system: SNB-75; assay: Growth inhibition of human SNB75 cells at 10 uM after 48 hrs by coulter counter analysis; conditions: SNB-75, 48 h, read-out: GI
# In short: (§2)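 Single-dose screen in the NCI 60 cell line panel. Cells grown in RPMI 1640 with 10% FBS. Compounds dissolved in DMSO and diluted in phosphate buffered saline, final DMSO under 1%. Duplicate wells seeded from culture at 6 × 10⁴ cells/ml. Incubated 48 h at 37 °C, humidified, 5% CO2. Cells diluted tenfold in saline and Coulter-counted. Percent growth inhibition computed against PBS/DMSO controls.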
# [15] = system: LOX IMVI; assay: Growth inhibition of human LOXIMVI cells at 10 uM after 48 hrs by coulter counter analysis; conditions: read-out: GI; in short: as §1
# [16] = system: MDA-MB-435; assay: Growth inhibition of human MDA-MB-435 cells at 10 uM after 48 hrs by coulter counter analysis; conditions: MDA-MB-435, 48 h, read-out: GI; in short: as §1
# [17] = system: SK-MEL-2; assay: Growth inhibition of human SK-MEL-2 cells at 10 uM after 48 hrs by coulter counter analysis; conditions: SK-MEL-2, 48 h, read-out: GI; in short: as §1
# [18] = system: SK-MEL-28; assay: Growth inhibition of human SK-MEL-28 cells at 10 uM after 48 hrs by coulter counter analysis; conditions: SK-MEL-28, 48 h, read-out: GI; in short: as §1
# [19] = system: SK-MEL-5; assay: Growth inhibition of human SK-MEL-5 cells at 10 uM after 48 hrs by coulter counter analysis; conditions: SK-MEL-5, 48 h, read-out: GI; in short: as §1
# [20] = system: OVCAR-3; assay: Growth inhibition of human OVCAR3 cells at 10 uM after 48 hrs by coulter counter analysis; conditions: OVCAR-3, 48 h, read-out: GI; in short: as §1
# [21] = system: OVCAR-4; assay: Growth inhibition of human OVCAR4 cells at 10 uM after 48 hrs by coulter counter analysis; conditions: OVCAR-4, 48 h, read-out: GI; in short: as §1
# [22] = system: OVCAR-5; assay: Growth inhibition of human OVCAR5 cells at 10 uM after 48 hrs by coulter counter analysis; conditions: OVCAR-5, 48 h, read-out: GI; in short: as §1
# [23] = system: OVCAR-8; assay: Growth inhibition of human OVCAR8 cells at 10 uM after 48 hrs by coulter counter analysis; conditions: OVCAR-8, 48 h, read-out: GI; in short: as §1
# [24] = Growth inhibition of human NCI-ADR-RES cells at 10 uM after 48 hrs by coulter counter analysis; conditions: read-out: GI; in short: as §1
# [25] = system: 786-0; assay: Growth inhibition of human 786-0 cells at 10 uM after 48 hrs by coulter counter analysis; conditions: 786-0, 48 h, read-out: GI; in short: as §1
# [26] = system: A498; assay: Growth inhibition of human A498 cells at 10 uM after 48 hrs by coulter counter analysis; conditions: A498, 48 h, read-out: GI; in short: as §1
# [27] = system: ACHN; assay: Growth inhibition of human ACHN cells at 10 uM after 48 hrs by coulter counter analysis; conditions: read-out: GI; in short: as §1
# [28] = system: CAKI-1; assay: Growth inhibition of human Caki1 cells at 10 uM after 48 hrs by coulter counter analysis; conditions: CAKI-1, 48 h, read-out: GI; in short: as §1
# [29] = system: SN12C; assay: Growth inhibition of human SN12C cells at 10 uM after 48 hrs by coulter counter analysis; conditions: read-out: GI; in short: as §1
# [30] = system: UO-31; assay: Growth inhibition of human UO31 cells at 10 uM after 48 hrs by coulter counter analysis; conditions: UO-31, 48 h, read-out: GI; in short: as §2
# [31] = system: MDA-MB-231; assay: Growth inhibition of human MDA-MB-231 cells at 10 uM after 48 hrs by coulter counter analysis; conditions: MDA-MB-231, 48 h, read-out: GI; in short: as §1
# [32] = system: BT-549; assay: Growth inhibition of human BT549 cells at 10 uM after 48 hrs by coulter counter analysis; conditions: BT-549, 48 h, read-out: GI; in short: as §1
# [33] = system: T47D; assay: Growth inhibition of human T47D cells at 10 uM after 48 hrs by coulter counter analysis; conditions: read-out: GI; in short: as §2
# [34] = system: MDA-MB-468; assay: Growth inhibition of human MDA-MB-468 cells at 10 uM after 48 hrs by coulter counter analysis; conditions: MDA-MB-468, 48 h, read-out: GI; in short: as §1
Structure (SMILES),inhibition of growth at 10 µM [1] [%],inhibition of growth at 10 µM [2] [%],inhibition of growth at 10 µM [3] [%],inhibition of growth at 10 µM [4] [%],inhibition of growth at 10 µM [5] [%],inhibition of growth at 10 µM [6] [%],inhibition of growth at 10 µM [7] [%],inhibition of growth at 10 µM [8] [%],inhibition of growth at 10 µM [9] [%],inhibition of growth at 10 µM [10] [%],inhibition of growth at 10 µM [11] [%],inhibition of growth at 10 µM [12] [%],inhibition of growth at 10 µM [13] [%],inhibition of growth at 10 µM [14] [%],inhibition of growth at 10 µM [15] [%],inhibition of growth at 10 µM [16] [%],inhibition of growth at 10 µM [17] [%],inhibition of growth at 10 µM [18] [%],inhibition of growth at 10 µM [19] [%],inhibition of growth at 10 µM [20] [%],further results
Cc1cnc(NC(=O)CN2CCN(C)CC2)s1,< 10,< 10,< 10,< 10,< 10,< 10,< 10,< 10,< 10,< 10,< 10,< 10,< 10,< 10,< 10,< 10,< 10,< 10,< 10,< 10,inhibition of growth at 10 µM [21]: < 10%; inhibition of growth at 10 µM [22]: < 10%; inhibition of growth at 10 µM [23]: < 10%; inhibition of growth at 10 µM [24]: < 10%; inhibition of growth at 10 µM [25]: < 10%; inhibition of growth at 10 µM [26]: < 10%; inhibition of growth at 10 µM [27]: < 10%; inhibition of growth at 10 µM [28]: < 10%; inhibition of growth at 10 µM [29]: < 10%; inhibition of growth at 10 µM [30]: 10.2%; inhibition of growth at 10 µM [31]: < 10%; inhibition of growth at 10 µM [32]: < 10%; inhibition of growth at 10 µM [33]: < 10%; inhibition of growth at 10 µM [34]: < 10%
CC(C(=O)Nc1nccs1)N1CCN(C)CC1 (stereo not drawn),< 10,< 10,< 10,< 10,< 10,< 10,< 10,< 10,< 10,< 10,< 10,< 10,< 10,15.5,< 10,< 10,< 10,< 10,< 10,< 10,inhibition of growth at 10 µM [21]: < 10%; inhibition of growth at 10 µM [22]: < 10%; inhibition of growth at 10 µM [23]: < 10%; inhibition of growth at 10 µM [24]: < 10%; inhibition of growth at 10 µM [25]: < 10%; inhibition of growth at 10 µM [26]: < 10%; inhibition of growth at 10 µM [27]: < 10%; inhibition of growth at 10 µM [28]: < 10%; inhibition of growth at 10 µM [29]: < 10%; inhibition of growth at 10 µM [30]: 19.4%; inhibition of growth at 10 µM [31]: < 10%; inhibition of growth at 10 µM [32]: < 10%; inhibition of growth at 10 µM [33]: < 10%; inhibition of growth at 10 µM [34]: < 10%
